ChEMBL document CHEMBL4261538, “Synthesis and molecular docking studies of xanthone attached amino acids as potential antimicrobial and anti-inflammatory agents” (Medchemcomm, 2017)
≈ marks a conversion by molar mass, not a printed value.

Tests used:
Escherichia coli [1] = test: Antibacterial activity against Escherichia coli incubated for 24 hrs by microdilution method; type: functional
Klebsiella pneumoniae [2] = test: Antibacterial activity against Klebsiella pneumoniae at 50 ug/ml incubated for 24 hrs by agar well diffusion method; type: functional
How it was run: (§1)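 Bacteria grown in nutrient broth at 37 °C for 24 h, then subcultured at room temperature. Compounds dissolved in DMSO at 5 mg mL⁻¹ and 5–20 µL added to 6 mm wells, giving 25, 50, 75, 100 µg per well. Gentamicin was the positive control and DMSO the negative control. Plates held at 37 °C for 24 h, then inhibition zone diameter (mm) measured. Values are means of three determinations.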

Klebsiella pneumoniae [3] = test: Antibacterial activity against Klebsiella pneumoniae incubated for 24 hrs by microdilution method; type: functional
Aspergillus niger [4] = test: Antifungal activity against Aspergillus niger at 25 ug/ml incubated for 48 hrs by agar well diffusion method; type: functional; settings: read-out: DIZ
How it was run: (§2)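 Compounds dissolved in DMSO at 5 mg mL⁻¹ and 5–20 µL added to 6 mm wells, giving 25, 50, 75, 100 µg per well. Bavistin was the positive control and DMSO the negative control. Plates incubated at 28 °C for 48 h, then inhibition zone diameter (mm) measured. Values are means of three determinations.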

Klebsiella pneumoniae [5] = test: Antibacterial activity against Klebsiella pneumoniae at 25 ug/ml incubated for 24 hrs by agar well diffusion method; type: functional; how it was run: as §1
Aspergillus niger [6] = test: Antifungal activity against Aspergillus niger incubated for 48 to 72 hrs by microdilution method; type: functional
How it was run: (§3)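 Sabouraud agar plates inoculated with fungal suspension at 10⁵ CFU mL⁻¹ plus serially diluted compounds and bavistin reference, both in DMSO. Incubated at 25 °C for 48–72 h. MIC is the lowest concentration completely inhibiting growth. Values are means of three determinations.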

Candida albicans [7] = test: Antifungal activity against Candida albicans at 25 ug/ml incubated for 48 hrs by agar well diffusion method; type: functional; settings: read-out: DIZ; how it was run: as §2
Staphylococcus aureus [8] = test: Antibacterial activity against Staphylococcus aureus at 25 ug/ml incubated for 24 hrs by agar well diffusion method; type: functional; how it was run: as §1
Fusarium oxysporum [9] = test: Antifungal activity against Fusarium oxysporum at 25 ug/ml incubated for 48 hrs by agar well diffusion method; type: functional; settings: read-out: DIZ; how it was run: as §2
Escherichia coli [10] = test: Antibacterial activity against Escherichia coli at 75 ug/ml incubated for 24 hrs by agar well diffusion method; type: functional; how it was run: as §1
Staphylococcus aureus [11] = test: Antibacterial activity against Staphylococcus aureus at 50 ug/ml incubated for 24 hrs by agar well diffusion method; type: functional; how it was run: as §1
Staphylococcus aureus [12] = test: Antibacterial activity against Staphylococcus aureus at 75 ug/ml incubated for 24 hrs by agar well diffusion method; type: functional; how it was run: as §1
Candida albicans [13] = test: Antifungal activity against Candida albicans incubated for 48 to 72 hrs by microdilution method; type: functional; how it was run: as §3
Fusarium oxysporum [14] = test: Antifungal activity against Fusarium oxysporum at 75 ug/ml incubated for 48 hrs by agar well diffusion method; type: functional; settings: read-out: DIZ; how it was run: as §2
Staphylococcus aureus [15] = test: Antibacterial activity against Staphylococcus aureus at 100 ug/ml incubated for 24 hrs by agar well diffusion method; type: functional; how it was run: as §1
Candida albicans [16] = test: Antifungal activity against Candida albicans at 75 ug/ml incubated for 48 hrs by agar well diffusion method; type: functional; settings: read-out: DIZ; how it was run: as §2
Candida albicans [17] = test: Antifungal activity against Candida albicans at 50 ug/ml incubated for 48 hrs by agar well diffusion method; type: functional; settings: read-out: DIZ; how it was run: as §2
Escherichia coli [18] = test: Antibacterial activity against Escherichia coli at 25 ug/ml incubated for 24 hrs by agar well diffusion method; type: functional; how it was run: as §1
Escherichia coli [19] = test: Antibacterial activity against Escherichia coli at 50 ug/ml incubated for 24 hrs by agar well diffusion method; type: functional; how it was run: as §1
Erythrocyte = test: Anti-inflammatory activity in human RBC assessed as inhibition of hypotonic solution-induced hemolysis after 10 mins by spectrophotometric method; type: functional, cell-based
How it was run: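 Human blood (heparinized) washed with 0.9% saline, packed cells made into a 40% v/v stock in isotonic phosphate buffer (154 mM NaCl, 10 mM sodium phosphate, pH 7.4). Stock RBC mixed with hypotonic buffer (50 mM NaCl, 10 mM phosphate, pH 7.4) plus sample at 20–100 µg mL⁻¹.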

Bacillus subtilis [20] = test: Antibacterial activity against Bacillus subtilis at 100 ug/ml incubated for 24 hrs by agar well diffusion method; type: functional; how it was run: as §1
Aspergillus niger [21] = test: Antifungal activity against Aspergillus niger at 100 ug/ml incubated for 48 hrs by agar well diffusion method; type: functional; settings: read-out: DIZ; how it was run: as §2
Staphylococcus aureus [22] = test: Antibacterial activity against Staphylococcus aureus incubated for 24 hrs by microdilution method; type: functional
Aspergillus niger [23] = test: Antifungal activity against Aspergillus niger at 50 ug/ml incubated for 48 hrs by agar well diffusion method; type: functional; settings: read-out: DIZ; how it was run: as §2
Bacillus subtilis [24] = test: Antibacterial activity against Bacillus subtilis incubated for 24 hrs by microdilution method; type: functional
Klebsiella pneumoniae [25] = test: Antibacterial activity against Klebsiella pneumoniae at 100 ug/ml incubated for 24 hrs by agar well diffusion method; type: functional; how it was run: as §1
Bacillus subtilis [26] = test: Antibacterial activity against Bacillus subtilis at 25 ug/ml incubated for 24 hrs by agar well diffusion method; type: functional; how it was run: as §1
Fusarium oxysporum [27] = test: Antifungal activity against Fusarium oxysporum at 50 ug/ml incubated for 48 hrs by agar well diffusion method; type: functional; settings: read-out: DIZ; how it was run: as §2
Candida albicans [28] = test: Antifungal activity against Candida albicans at 100 ug/ml incubated for 48 hrs by agar well diffusion method; type: functional; settings: read-out: DIZ; how it was run: as §2
Fusarium oxysporum [29] = test: Antifungal activity against Fusarium oxysporum at 100 ug/ml incubated for 48 hrs by agar well diffusion method; type: functional; settings: read-out: DIZ; how it was run: as §2
Fusarium oxysporum [30] = test: Antifungal activity against Fusarium oxysporum incubated for 48 to 72 hrs by microdilution method; type: functional; how it was run: as §3
Bacillus subtilis [31] = test: Antibacterial activity against Bacillus subtilis at 50 ug/ml incubated for 24 hrs by agar well diffusion method; type: functional; how it was run: as §1
Escherichia coli [32] = test: Antibacterial activity against Escherichia coli at 100 ug/ml incubated for 24 hrs by agar well diffusion method; type: functional; how it was run: as §1
Bacillus subtilis [33] = test: Antibacterial activity against Bacillus subtilis at 75 ug/ml incubated for 24 hrs by agar well diffusion method; type: functional; how it was run: as §1
Klebsiella pneumoniae [34] = test: Antibacterial activity against Klebsiella pneumoniae at 75 ug/ml incubated for 24 hrs by agar well diffusion method; type: functional; how it was run: as §1
Aspergillus niger [35] = test: Antifungal activity against Aspergillus niger at 75 ug/ml incubated for 48 hrs by agar well diffusion method; type: functional; settings: read-out: DIZ; how it was run: as §2

Molecule	MIC (Escherichia coli [1])	MIC (Klebsiella pneumoniae [3])	zone of inhibition at 25 µg/mL (Aspergillus niger [4])	MIC (Aspergillus niger [6])	zone of inhibition at 25 µg/mL (Candida albicans [7])	zone of inhibition at 25 µg/mL (Fusarium oxysporum [9])	MIC (Candida albicans [13])	zone of inhibition at 75 µg/mL (Fusarium oxysporum [14])	zone of inhibition at 75 µg/mL (Candida albicans [16])	zone of inhibition at 50 µg/mL (Candida albicans [17])	zone of inhibition at 100 µg/mL (Aspergillus niger [21])	MIC (Staphylococcus aureus [22])	zone of inhibition at 50 µg/mL (Aspergillus niger [23])	MIC (Bacillus subtilis [24])	zone of inhibition at 50 µg/mL (Fusarium oxysporum [27])	zone of inhibition at 100 µg/mL (Candida albicans [28])	zone of inhibition at 100 µg/mL (Fusarium oxysporum [29])	MIC (Fusarium oxysporum [30])	zone of inhibition at 75 µg/mL (Aspergillus niger [35])	further results
Cl.N[C@@H](Cc1ccccc1)C(=O)Oc1ccc2c(=O)c3ccccc3oc2c1	22 µg/mL	24 µg/mL	20 mm	26 µg/mL	24 mm	20 mm	28 µg/mL	30 mm	34 mm	28 mm	41 mm	22 µg/mL	30 mm	22 µg/mL	25 mm	40 mm	36 mm	26 µg/mL	36 mm	zone of inhibition at 50 µg/mL (Klebsiella pneumoniae [2]; read-out: DIZ): 29 mm; zone of inhibition at 25 µg/mL (Klebsiella pneumoniae [5]; read-out: DIZ): 23 mm; zone of inhibition at 25 µg/mL (Staphylococcus aureus [8]; read-out: DIZ): 22 mm; zone of inhibition at 75 µg/mL (Escherichia coli [10]; read-out: DIZ): 34 mm; zone of inhibition at 50 µg/mL (Staphylococcus aureus [11]; read-out: DIZ): 27 mm; zone of inhibition at 75 µg/mL (Staphylococcus aureus [12]; read-out: DIZ): 34 mm; zone of inhibition at 100 µg/mL (Staphylococcus aureus [15]; read-out: DIZ): 38 mm; zone of inhibition at 25 µg/mL (Escherichia coli [18]; read-out: DIZ): 20 mm; zone of inhibition at 50 µg/mL (Escherichia coli [19]; read-out: DIZ): 27 mm; IC50 (Erythrocyte): 38 µg/mL; zone of inhibition at 100 µg/mL (Bacillus subtilis [20]; read-out: DIZ): 38 mm; zone of inhibition at 100 µg/mL (Klebsiella pneumoniae [25]; read-out: DIZ): 40 mm; zone of inhibition at 25 µg/mL (Bacillus subtilis [26]; read-out: DIZ): 22 mm; zone of inhibition at 50 µg/mL (Bacillus subtilis [31]; read-out: DIZ): 27 mm; zone of inhibition at 100 µg/mL (Escherichia coli [32]; read-out: DIZ): 37 mm; zone of inhibition at 75 µg/mL (Bacillus subtilis [33]; read-out: DIZ): 34 mm; zone of inhibition at 75 µg/mL (Klebsiella pneumoniae [34]; read-out: DIZ): 34 mm
GENTAMICIN	26 µg/mL	26 µg/mL										26 µg/mL		28 µg/mL						inhibition zone (IZ) (Klebsiella pneumoniae [2]): 24 mm; inhibition zone (IZ) (Klebsiella pneumoniae [5]): 19 mm; inhibition zone (IZ) (Staphylococcus aureus [8]): 17 mm; inhibition zone (IZ) (Escherichia coli [10]): 29 mm; inhibition zone (IZ) (Staphylococcus aureus [11]): 21 mm; inhibition zone (IZ) (Staphylococcus aureus [12]): 29 mm; inhibition zone (IZ) (Staphylococcus aureus [15]): 32 mm; inhibition zone (IZ) (Escherichia coli [18]): 18 mm; inhibition zone (IZ) (Escherichia coli [19]): 24 mm; inhibition zone (IZ) (Bacillus subtilis [20]): 33 mm; inhibition zone (IZ) (Klebsiella pneumoniae [25]): 34 mm; inhibition zone (IZ) (Bacillus subtilis [26]): 21 mm; inhibition zone (IZ) (Bacillus subtilis [31]): 24 mm; inhibition zone (IZ) (Escherichia coli [32]): 33 mm; inhibition zone (IZ) (Bacillus subtilis [33]): 28 mm; inhibition zone (IZ) (Klebsiella pneumoniae [34]): 29 mm
COC(=O)Nc1nc2ccccc2[nH]1 [CARBENDAZIM]			20 mm	27 µg/mL (≈ 141 µM)	19 mm	22 mm	28 µg/mL (≈ 146 µM)	33 mm	29 mm	24 mm	36 mm		27 mm		27 mm	32 mm	36 mm	27 µg/mL (≈ 141 µM)	33 mm	
